{"source": "paper PMC4607043", "about": "(International journal of biological macromolecules, 2015)", "key": {"[1]": {"system": "ATP synthase", "details": "cited from earlier work"}, "[2]": {"system": "wild type E. coli cells", "experiment": "Growth in presence of peptides, wild-type", "format": "cell-based", "details": "succinate plates and limiting glucose", "in_short": "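Wild-type DK8/pBWU13.4 was grown with test peptide on succinate plates, scored by eye after 3 days, and in limiting glucose (3–5 mM). Glucose growth yield is expressed relative to wild type without peptide, set as 100%. Values are means of four to six experiments.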"}, "[3]": {"system": "βD380R/βD386R", "experiment": "Growth on succinate plates", "format": "cell-based, E. coli", "details": "3 days, estimated by eye, means of four to six experiments", "in_short": "(§1)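 E. coli DK8 carrying plasmid-borne ATP synthase genes (wild-type pBWU13.4; mutants made by site-directed mutagenesis and sequence-verified) were grown on plates with succinate as the non-fermentable carbon source, with or without test peptide. Growth was scored by eye after 3 days on a scale from ++++ (normal/heavy) to − (none). Values are means of four to six experiments.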"}, "[4]": {"system": "membrane bound F1Fo ATP synthase mutants βD380A/Q/R or βD386A/Q/R", "experiment": "Inhibition of ATPase activity, single mutants as a group", "format": "biochemical, Escherichia coli", "details": "for inhibition of ATPase, single mutants (in words): single mutations with replacement of Asp to Ala, Gln, or Arg", "in_short": "(§2)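 Wild-type or mutant membrane-bound F1Fo was prepared by French press, washed, and taken up in 50 mM TrisSO4 pH 8.0, 2.5 mM MgSO4. It was preincubated with a range of test peptide concentrations for 60 min at room temperature, then assayed with 10 mM NaATP, 4 mM MgCl2, 50 mM TrisSO4 pH 8.5 for 5–10 min using 20–30 µg protein. Reactions were stopped with SDS (3.3% final) and Pi read at OD700 (Taussky–Shorr). Activity is relative to wild type without peptide, from duplicate tubes and two or more membrane preparations.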"}, "[5]": {"system": "Wild-type (pBWU13.4/DK8)", "experiment": "Growth yield in limiting glucose", "format": "cell-based, E. coli", "details": "3–5 mM glucose, wild type in absence of peptides = 100%, means of four to six experiments", "in_short": "(§3)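 Measures oxidative plus substrate-level phosphorylation as growth on limiting glucose (3–5 mM). The host is E. coli DK8 carrying plasmid pBWU13.4, which encodes all ATP synthase genes, or site-directed βD380/βD386 mutants built on a βY331W background; mutations were confirmed by sequencing. Cultures were grown with or without each of two C-amidated test peptides (>95% HPLC purity, dissolved in deionized water). pUC118/DK8 served as the null strain.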"}, "[6]": {"system": "βD380Q", "experiment": "Growth yield in limiting glucose", "format": "cell-based, E. coli", "details": "3–5 mM glucose, wild type in absence of peptides = 100%, means of four to six experiments", "in_short": "as §3"}, "[7]": {"system": "membrane bound F1Fo ATP synthase double mutants βD380A/βD386A, βD380Q/βD386Q, or βD380R/βD386R", "experiment": "Inhibition of ATPase activity, double mutants as a group", "format": "biochemical, Escherichia coli", "in_short": "as §2"}, "[8]": {"system": "βD380A", "experiment": "Growth on succinate plates", "format": "cell-based, E. coli", "details": "3 days, estimated by eye, means of four to six experiments", "in_short": "as §1"}, "[9]": {"system": "βD380R/βD386R", "experiment": "Growth yield in limiting glucose", "format": "cell-based, E. coli", "details": "3–5 mM glucose, wild type in absence of peptides = 100%, means of four to six experiments", "in_short": "as §3"}, "[10]": {"system": "βY331W", "experiment": "Growth on succinate plates", "format": "cell-based, E. coli", "details": "3 days, estimated by eye, means of four to six experiments", "in_short": "as §1"}, "[11]": {"system": "Null (pUC118/DK8)", "experiment": "Growth yield in limiting glucose", "format": "cell-based, E. coli", "details": "3–5 mM glucose, wild type in absence of peptides = 100%, means of four to six experiments"}, "[12]": {"system": "βD386Q", "experiment": "Growth yield in limiting glucose", "format": "cell-based, E. coli", "details": "3–5 mM glucose, wild type in absence of peptides = 100%, means of four to six experiments", "in_short": "as §3"}, "[13]": {"system": "mutant E. coli cells", "experiment": "Growth in presence of peptides, mutants", "format": "cell-based", "details": "succinate plates and limiting glucose"}, "[14]": {"system": "βD380Q", "experiment": "Growth on succinate plates", "format": "cell-based, E. coli", "details": "3 days, estimated by eye, means of four to six experiments", "in_short": "as §1"}, "[15]": {"system": "βD386R", "experiment": "Growth yield in limiting glucose", "format": "cell-based, E. coli", "details": "3–5 mM glucose, wild type in absence of peptides = 100%, means of four to six experiments", "in_short": "as §3"}, "[16]": {"system": "βD380A", "experiment": "Growth yield in limiting glucose", "format": "cell-based, E. coli", "details": "3–5 mM glucose, wild type in absence of peptides = 100%, means of four to six experiments", "in_short": "as §3"}, "[17]": {"system": "βD380Q/βD386Q", "experiment": "Growth on succinate plates", "format": "cell-based, E. coli", "details": "3 days, estimated by eye, means of four to six experiments", "in_short": "as §1"}, "[18]": {"system": "βD380R", "experiment": "Growth yield in limiting glucose", "format": "cell-based, E. coli", "details": "3–5 mM glucose, wild type in absence of peptides = 100%, means of four to six experiments", "in_short": "as §3"}, "[19]": {"system": "βY331W", "experiment": "Growth yield in limiting glucose", "format": "cell-based, E. coli", "details": "3–5 mM glucose, wild type in absence of peptides = 100%, means of four to six experiments", "in_short": "as §3"}, "[20]": {"system": "βD386R", "experiment": "Growth on succinate plates", "format": "cell-based, E. coli", "details": "3 days, estimated by eye, means of four to six experiments", "in_short": "as §1"}, "[21]": {"system": "βD386A", "experiment": "Growth yield in limiting glucose", "format": "cell-based, E. coli", "details": "3–5 mM glucose, wild type in absence of peptides = 100%, means of four to six experiments", "in_short": "as §3"}, "[22]": {"system": "βD380R", "experiment": "Growth on succinate plates", "format": "cell-based, E. coli", "details": "3 days, estimated by eye, means of four to six experiments", "in_short": "as §1"}, "[23]": {"system": "βD380Q/βD386Q", "experiment": "Growth yield in limiting glucose", "format": "cell-based, E. coli", "details": "3–5 mM glucose, wild type in absence of peptides = 100%, means of four to six experiments", "in_short": "as §3"}, "[24]": {"system": "Wild-type (pBWU13.4/DK8)", "experiment": "Growth on succinate plates", "format": "cell-based, E. coli", "details": "3 days, estimated by eye, means of four to six experiments", "in_short": "as §1"}, "[25]": {"system": "βD386Q", "experiment": "Growth on succinate plates", "format": "cell-based, E. coli", "details": "3 days, estimated by eye, means of four to six experiments", "in_short": "as §1"}, "[26]": {"system": "βD380A/βD386A", "experiment": "Growth yield in limiting glucose", "format": "cell-based, E. coli", "details": "3–5 mM glucose, wild type in absence of peptides = 100%, means of four to six experiments", "in_short": "as §3"}, "[27]": {"system": "membrane bound F1Fo ATP synthase mutant βD380R", "experiment": "Inhibition of ATPase activity, βD380R", "format": "biochemical, Escherichia coli", "details": "at maximal inhibition, preincubated 60 min at room temperature, pH 8.0", "in_short": "as §2"}, "[28]": {"system": "βD386A", "experiment": "Growth on succinate plates", "format": "cell-based, E. coli", "details": "3 days, estimated by eye, means of four to six experiments", "in_short": "as §1"}, "[29]": {"system": "membrane bound F1Fo ATP synthase mutant βD386R", "experiment": "Inhibition of ATPase activity, βD386R", "format": "biochemical, Escherichia coli", "details": "at maximal inhibition, preincubated 60 min at room temperature, pH 8.0", "in_short": "as §2"}, "[30]": {"system": "βD380A/βD386A", "experiment": "Growth on succinate plates", "format": "cell-based, E. coli", "details": "3 days, estimated by eye, means of four to six experiments", "in_short": "as §1"}}}
{"molecule": "[N-]=[N+]=[N-].[Na+]", "note": "[NaN3]", "values": [{"measurement": "maximal inhibition of mutant or wild-type ATP synthase (in words)", "setting": "[1]", "result": "partially or incompletely inhibited"}]}
{"molecule": "O=[N+]([O-])c1ccc(Cl)c2nonc12", "note": "[NBD-Cl]", "values": [{"measurement": "maximal inhibition of mutant or wild-type ATP synthase (in words)", "setting": "[1]", "result": "partially or incompletely inhibited"}]}
{"molecule": "melittin-amide", "values": [{"measurement": "growth of wild-type cells in presence of peptide (in words)", "setting": "[2]", "result": "abrogated growth"}, {"measurement": "Growth on succinate plates", "setting": "[3]", "result": "++/++"}, {"measurement": "refractoriness of mutants to peptide induced inhibition (in words)", "setting": "[4]; all of the mutations used in this study (single and double)", "result": "refractory"}, {"measurement": "inhibition of ATPase, single mutants (in words)", "setting": "[4]", "result": "decreased inhibition"}, {"measurement": "inhibition of ATPase, single mutants (in words)", "setting": "[4]; listed as c-terminal amide bound melittin", "result": "only partial inhibition"}, {"measurement": "Growth yield in limiting glucose", "setting": "[5]", "result": 20, "unit": "%"}, {"measurement": "Growth yield in limiting glucose", "setting": "[6]", "result": 90, "unit": "%"}, {"measurement": "inhibition of ATPase, double mutants (in words)", "setting": "[7]", "result": "very little or no inhibition"}, {"measurement": "Growth on succinate plates", "setting": "[8]", "result": "+++/+++"}, {"measurement": "Growth yield in limiting glucose", "setting": "[9]", "result": 66, "unit": "%"}, {"measurement": "Growth on succinate plates", "setting": "[10]", "result": "±/±"}, {"measurement": "Growth yield in limiting glucose", "setting": "[11]", "result": 43, "unit": "%"}, {"measurement": "Growth yield in limiting glucose", "setting": "[12]", "result": 74, "unit": "%"}, {"measurement": "growth of mutant cells in presence of peptide (in words)", "setting": "[13]", "result": "not much affected"}, {"measurement": "Growth on succinate plates", "setting": "[14]", "result": "+++/+++"}, {"measurement": "Growth yield in limiting glucose", "setting": "[15]", "result": 70, "unit": "%"}, {"measurement": "Growth yield in limiting glucose", "setting": "[16]", "result": 89, "unit": "%"}, {"measurement": "Growth on succinate plates", "setting": "[17]", "result": "+++/+++"}, {"measurement": "Growth yield in limiting glucose", "setting": "[18]", "result": 82, "unit": "%"}, {"measurement": "Growth yield in limiting glucose", "setting": "[19]", "result": 22, "unit": "%"}, {"measurement": "Growth on succinate plates", "setting": "[20]", "result": "+++/+++"}, {"measurement": "Growth yield in limiting glucose", "setting": "[21]", "result": 79, "unit": "%"}, {"measurement": "Growth on succinate plates", "setting": "[22]", "result": "+++/+++"}, {"measurement": "Growth yield in limiting glucose", "setting": "[23]", "result": 72, "unit": "%"}, {"measurement": "Growth on succinate plates", "setting": "[24]", "result": "±/±"}, {"measurement": "Growth on succinate plates", "setting": "[25]", "result": "+++/+++"}, {"measurement": "Growth yield in limiting glucose", "setting": "[26]", "result": 75, "unit": "%"}, {"measurement": "residual ATPase activity", "setting": "[27]", "result": 80, "unit": "%"}, {"measurement": "Growth on succinate plates", "setting": "[28]", "result": "+++/+++"}, {"measurement": "prevention of inhibition (residual activity)", "setting": "[29]", "result": 80, "unit": "%"}, {"measurement": "Growth on succinate plates", "setting": "[30]", "result": "+++/+++"}]}
{"molecule": "[Cl][Sc]([Cl])[Cl]", "note": "[ScCl3]", "values": [{"measurement": "maximal inhibition of mutant or wild-type ATP synthase (in words)", "setting": "[1]", "result": "partially or incompletely inhibited"}]}
{"molecule": "melittin", "values": [{"measurement": "ATPase inhibitory activity (in words)", "setting": "[1]", "result": "strongly inhibited"}]}
{"molecule": "[Cl][Al]([Cl])[Cl]", "note": "[AlCl3]", "values": [{"measurement": "maximal inhibition of mutant or wild-type ATP synthase (in words)", "setting": "[1]", "result": "partially or incompletely inhibited"}]}
